Results from ChEMBL document CHEMBL4312027, “Synthesis, characterization, and biological activity of a triphenylphosphonium-containing imidazolium salt against select bladder cancer cell lines” (Eur J Med Chem, 2020).
The source made the active and inactive calls. The rule behind the calls is not given here.

Legend:
RT-112 [1] = test: Cell cycle arrest in human RT112 cells assessed as increase in cell accumulation at sub-G1 phase at 250 uM incubated for 1 hr measured after culturing in normal medium for 24 hrs by propidium iodide/RNase staining based FACScan flow cytometry analysis; assay type: functional
Method in brief: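 Seeded at 300,000 cells/well in triplicate per treatment; 24 h later exposed to 250 or 500 μM or vehicle for 1 h. After 24 h in normal media, media plus cells were collected, washed, fixed in cold 70% ethanol (4 °C, 30 min), treated with phosphate citric acid buffer, stained with PI/RNase and gated for sub-G1 by flow cytometry.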

5637 = test: Growth inhibition of human 5637 cells measured after 1 hr by Celltiter-Glo luminescent cell viability assay; assay type: functional; settings: Homo sapiens, 5637, 1 h
Method in brief: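 Seeded at 10000 cells/well and grown 24 h, then exposed to 62.5–2000 μM (two-fold steps) or vehicle in growth medium for 1 h. Medium was replaced with normal medium for 24 h before CellTiter-Glo luminescence was read. Survival was expressed relative to vehicle, with quadruplicate wells, and GI50 was calculated.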

SF-268 = test: Growth inhibition of human SF268 cells assessed as growth percent at 10 uM incubated for 48 hrs by sulforhodamine B assay relative to control; assay type: functional; settings: SF-268, 48 h, read-out: Activity
NCI-H23 = test: Growth inhibition of human NCI-H23 cells assessed as growth percent at 10 uM incubated for 48 hrs by sulforhodamine B assay relative to control; assay type: functional; settings: NCI-H23, 48 h, read-out: Activity
MCF7 = test: Growth inhibition of human MCF7 cells assessed as growth percent at 10 uM incubated for 48 hrs by sulforhodamine B assay relative to control; assay type: functional; settings: MCF7, 48 h, read-out: Activity
Mus musculus = test: Induction of urothelium exfoliation in anesthetized female mouse model assessed as decrease in urothelial cell height at 750 to 1500 uM administered via intravesical instillation after bladder evacuation treated for 1 hr followed by repetition of the treatment after 24 hrs and measured at 24 hrs after final treatment by hematoxylin and eosin staining based analysis; assay type: organism-based; settings: in vivo, other
Method in brief: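 Female mice anesthetized, 1–3% isoflurane. Bladder evacuated, then 100 μL of 750 or 1500 μM in 10% DMSO/PBS (or vehicle) instilled by 24G angiocatheter. Catheter left in place for a 1 h dwell. Repeated after 24 h; mice sacrificed 24 h after final dose. Bladder histology read for urothelial height and layers.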

HCT-116 = test: Growth inhibition of human HCT116 cells assessed as growth percent at 10 uM incubated for 48 hrs by sulforhodamine B assay relative to control; assay type: functional; settings: HCT-116, 48 h, read-out: Activity
Hs-578T = test: Growth inhibition of human Hs 578T cells assessed as growth percent at 10 uM incubated for 48 hrs by sulforhodamine B assay relative to control; assay type: functional; settings: read-out: Activity
K562 = test: Growth inhibition of human K562 cells assessed as growth percent at 10 uM incubated for 48 hrs by sulforhodamine B assay relative to control; assay type: functional; settings: K562, 48 h, read-out: Activity
Malme-3M = test: Growth inhibition of human MALME-3M cells assessed as growth percent at 10 uM incubated for 48 hrs by sulforhodamine B assay relative to control; assay type: functional; settings: read-out: Activity
HCT-15 = test: Growth inhibition of human HCT15 cells assessed as growth percent at 10 uM incubated for 48 hrs by sulforhodamine B assay relative to control; assay type: functional; settings: HCT-15, 48 h, read-out: Activity
RT-112 [2] = test: Induction of apoptosis in human RT112 cells assessed as caspase 9 cleavage at 500 uM incubated for 1 hr and measured immediately after treatment by Western blot analysis; assay type: functional, cell-based
Method in brief: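 RT112 seeded 300,000/well; after 24 h, 250 or 500 μM or vehicle. Cells plus floating debris harvested immediately or 24 h after treatment, lysed in RIPA with protease inhibitors. About 30 μg protein heated 10 min at 95 °C with DTT, run on SDS-PAGE. Immunoblotted for PARP and caspase 9, Ran as loading control, ECL detection.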

UACC-62 = test: Growth inhibition of human UACC62 cells assessed as growth percent at 10 uM incubated for 48 hrs by sulforhodamine B assay relative to control; assay type: functional; settings: UACC-62, 48 h, read-out: Activity
786-0 = test: Growth inhibition of human 786-0 cells assessed as growth percent at 10 uM incubated for 48 hrs by sulforhodamine B assay relative to control; assay type: functional; settings: 786-0, 48 h, read-out: Activity
RT-112 [3] = test: Induction of mitochondrial membrane depolarization in human RT112 cells at 200 uM measured after 2 to 4 hrs by JC-1 staining based confocal microscopy; assay type: functional, cell-based
Method in brief: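 RT112 cells, 200000 per glass-bottom dish, plated overnight. Exposed to 200 μM for 45 min, then JC-1 added (final 10 μg/mL) for 15 min. Confocal live imaging, excitation 485 nm, emission 530 and 590 nm, every 15 min for 6 h. Red punctate staining taken as polarized mitochondria, green as depolarized. CCCP as positive control.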

RT-112 [4] = test: Growth inhibition of human RT112 cells at 1000 uM measured after 15 to 60 mins by Celltiter-Glo luminescent cell viability assay relative to control; assay type: functional; settings: read-out: GI
Method in brief: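 Cells seeded 10000/well, 24 h, then exposed in ATCC-recommended medium to 62.5–2000 μM (two-fold steps) or vehicle for the set time (5–60 min), then normal medium. After 24 h, plates equilibrated 30 min at room temperature, CellTiter-Glo added, 2 min at room temperature, luminescence read. Survival relative to vehicle control; quadruplicate.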

T47D = test: Growth inhibition of human T47D cells assessed as growth percent at 10 uM incubated for 48 hrs by sulforhodamine B assay relative to control; assay type: functional; settings: read-out: Activity
RT-112 [5] = test: Anticlonogenic activity against human RT112 cells assessed as no colony formation at 250 to 500 uM incubated for 1 hr measured after culturing in normal medium for 10 days by crystal violet staining assay; assay type: functional, cell-based
Method in brief: (§1)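 Cells seeded at 500/well, treated 24 h later with 250 or 500 μM drug or vehicle for 1 h. Cells were then grown in normal media for 10 days, stained with 0.5% crystal violet in 20% MeOH/water at 4 °C for 5 min, washed, dried and imaged. Run in triplicate.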

CAKI-1 = test: Growth inhibition of human Caki1 cells assessed as growth percent at 10 uM incubated for 48 hrs by sulforhodamine B assay relative to control; assay type: functional; settings: CAKI-1, 48 h, read-out: Activity
J82 = test: Anticlonogenic activity against human J82 cells assessed as decrease in colony formation at 250 to 500 uM incubated for 1 hr measured after culturing in normal medium for 10 days by crystal violet staining assay; assay type: functional, cell-based; method in brief: as §1
MOLT-4 = test: Growth inhibition of human MOLT4 cells assessed as growth percent at 10 uM incubated for 48 hrs by sulforhodamine B assay relative to control; assay type: functional; settings: MOLT-4, 48 h, read-out: Activity
CCRF-CEM = test: Growth inhibition of human CCRF-CEM cells assessed as growth percent at 10 uM incubated for 48 hrs by sulforhodamine B assay relative to control; assay type: functional; settings: read-out: Activity
SF-539 = test: Growth inhibition of human SF539 cells assessed as growth percent at 10 uM incubated for 48 hrs by sulforhodamine B assay relative to control; assay type: functional; settings: SF-539, 48 h, read-out: Activity

Structure (SMILES): [Br-].[Br-].c1ccc([P+](CCCc2n(Cc3ccc4ccccc4c3)c3ccccc3[n+]2Cc2ccc3ccccc3c2)(c2ccccc2)c2ccccc2)cc1
- Activity (RT-112 [1]): Active
- GI50 5637: 200 µM
- growth at 10 µM (SF-268): 79%
- growth at 10 µM (NCI-H23): 44%
- growth at 10 µM (MCF7): 73.9%
- Activity (Mus musculus): Non-Toxic
- growth at 10 µM (HCT-116): 24.2%
- growth at 10 µM (Hs-578T): 68.6%
- growth at 10 µM (K562): 23.7%
- growth at 10 µM (Malme-3M): 65.2%
- growth at 10 µM (HCT-15): 85.5%
- Activity (RT-112 [2]): inactive
- growth at 10 µM (UACC-62): 37.8%
- growth at 10 µM (786-0): 70.8%
- Activity (RT-112 [3]): Active
- inhibition of growth at 1000 µM (RT-112 [4]): 100%
- growth at 10 µM (T47D): 56.9%
- inhibition (RT-112 [5]): Active
- growth at 10 µM (CAKI-1): 79.9%
- inhibition (J82): Active
- growth at 10 µM (MOLT-4): 57.6%
- growth at 10 µM (CCRF-CEM): 43.1%
- growth at 10 µM (SF-539): 36.8%
